According to ChEMBL document CHEMBL5303300, “EUbOPEN Chemogenomics Library - Multiplex” (2023):
“And” between values parts separate entries of the source, which are not always exact repeats. Identical values can stand only once.

What was measured:
Fibroblast = experiment: Multiplex assay against human fibroblast; type: toxicity, cell-based; settings: number of replicates 2
Summary of the method: (§1)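 Imaging took place on a CQ1 microscope at 37°C and 5% CO2 once compound had been added to live cells stained at seeding with Hoechst33342, BioTracker Green Microtubule Cytoskeleton Dye, MitoTracker Red and Annexin V Alexa Fluor 680. CellPathfinder machine-learning gating classed cells as Hoechst high-intensity objects or normal cells, classed normal cells as having healthy, pyknosed or fragmented nuclei, and classed pyknosed cells as mitotic or apoptotic. Tubulin, mitochondrial-mass and membrane-permeability phenotypes are per cents of the healthy-nucleus cells.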

U2OS = experiment: Multiplex assay against U2OS; type: toxicity, cell-based; settings: human, number of replicates 2; summary of the method: as §1
[1] = 12 h, 1 µM, compound concentration 1 uM
[2] = 12 h, 10 µM, compound concentration 10 uM
[3] = 24 h, 1 µM, compound concentration 1 uM
[4] = 24 h, 10 µM, compound concentration 10 uM
[5] = 48 h, 1 µM, compound concentration 1 uM
[6] = 48 h, 10 µM, compound concentration 10 uM

## CCn1c(-c2nonc2N)nc2cncc(C(=O)N3CC[C@H](N)C3)c21.Cl
Fibroblast; [1]
  Population Apoptotic (%): 33% and 45%
  Population Fragmented Nuclei (%): 6% and 11%
  Population Healthy Nuclei (%): 73% and 74%
  Population Hoechst High Intensity Objects (%): 0%
  Population Membrane Permeable-Phenotype (%): 6% and 1%
  Population Mitochondria Different-Phenotype (%): 0% and 1%
  Population Mitotic Cells (%): 66% and 54%
  Population Normal (%): 100%
  Population Pyknosed Nuclei (%): 19% and 13%
  Population Tubulin-Different-Phenotype (%): 2% and 4%
  Total Cell Count: 202 and 240
Fibroblast; [2]
  Population Apoptotic (%): 9% and 19%
  Population Fragmented Nuclei (%): 6% and 12%
  Population Healthy Nuclei (%): 65% and 67%
  Population Hoechst High Intensity Objects (%): 0%
  Population Membrane Permeable-Phenotype (%): 3% and 1%
  Population Mitochondria Different-Phenotype (%): 1% and 2%
  Population Mitotic Cells (%): 90% and 80%
  Population Normal (%): 99% and 100%
  Population Pyknosed Nuclei (%): 28% and 20%
  Population Tubulin-Different-Phenotype (%): 11% and 6%
  Total Cell Count: 196 and 295
Fibroblast; [3]
  Population Apoptotic (%): 50% and 69%
  Population Fragmented Nuclei (%): 4% and 10%
  Population Healthy Nuclei (%): 83% and 78%
  Population Hoechst High Intensity Objects (%): 0%
  Population Membrane Permeable-Phenotype (%): 4% and 2%
  Population Mitochondria Different-Phenotype (%): 0%
  Population Mitotic Cells (%): 50% and 30%
  Population Normal (%): 100%
  Population Pyknosed Nuclei (%): 11%
  Population Tubulin-Different-Phenotype (%): 2% and 5%
  Total Cell Count: 191 and 224
Fibroblast; [4]
  Population Apoptotic (%): 23%
  Population Fragmented Nuclei (%): 8% and 10%
  Population Healthy Nuclei (%): 76% and 77%
  Population Hoechst High Intensity Objects (%): 0%
  Population Membrane Permeable-Phenotype (%): 2% and 0%
  Population Mitochondria Different-Phenotype (%): 4% and 2%
  Population Mitotic Cells (%): 76%
  Population Normal (%): 100%
  Population Pyknosed Nuclei (%): 15% and 11%
  Population Tubulin-Different-Phenotype (%): 10% and 3%
  Total Cell Count: 196 and 266
Fibroblast; [5]
  Population Apoptotic (%): 86% and 66%
  Population Fragmented Nuclei (%): 6% and 10%
  Population Healthy Nuclei (%): 85%
  Population Hoechst High Intensity Objects (%): 0%
  Population Membrane Permeable-Phenotype (%): 3% and 2%
  Population Mitochondria Different-Phenotype (%): 0%
  Population Mitotic Cells (%): 13% and 33%
  Population Normal (%): 100%
  Population Pyknosed Nuclei (%): 7% and 4%
  Population Tubulin-Different-Phenotype (%): 1% and 3%
  Total Cell Count: 196 and 220
Fibroblast; [6]
  Population Apoptotic (%): 57% and 69%
  Population Fragmented Nuclei (%): 11% and 9%
  Population Healthy Nuclei (%): 72% and 80%
  Population Hoechst High Intensity Objects (%): 0%
  Population Membrane Permeable-Phenotype (%): 2% and 1%
  Population Mitochondria Different-Phenotype (%): 0%
  Population Mitotic Cells (%): 42% and 30%
  Population Normal (%): 100% and 99%
  Population Pyknosed Nuclei (%): 15% and 9%
  Population Tubulin-Different-Phenotype (%): 2% and 3%
  Total Cell Count: 184 and 264
U2OS; [1]
  Population Apoptotic (%): 50% and 90%
  Population Fragmented Nuclei (%): 13% and 3%
  Population Healthy Nuclei (%): 73% and 87%
  Population Hoechst High Intensity Objects (%): 0%
  Population Membrane Permeable-Phenotype (%): 0% and 1%
  Population Mitochondria Different-Phenotype (%): 4% and 0%
  Population Normal (%): 100%
  Population Pyknosed Nuclei (%): 13% and 9%
  Population Tubulin-Different-Phenotype (%): 72% and 77%
U2OS; [2]
  Population Apoptotic (%): 75% and 35%
  Population Healthy Nuclei (%): 69% and 78%
  Population Hoechst High Intensity Objects (%): 0%
  Population Membrane Permeable-Phenotype (%): 5% and 0%
  Population Mitochondria Different-Phenotype (%): 0%
  Population Mitotic Cells (%): 25% and 64%
  Population Normal (%): 100%
  Population Pyknosed Nuclei (%): 8% and 16%
  Population Tubulin-Different-Phenotype (%): 67% and 87%
U2OS; [3]
  Population Apoptotic (%): 80% and 96%
  Population Fragmented Nuclei (%): 5% and 3%
  Population Healthy Nuclei (%): 80% and 87%
  Population Hoechst High Intensity Objects (%): 0%
  Population Membrane Permeable-Phenotype (%): 7% and 0%
  Population Mitochondria Different-Phenotype (%): 3% and 1%
  Population Normal (%): 100%
  Population Pyknosed Nuclei (%): 14% and 9%
  Population Tubulin-Different-Phenotype (%): 71% and 79%
U2OS; [4]
  Population Apoptotic (%): 55% and 57%
